Activity calls are given as the source filed them. The calls are words filed in the database; no cut-off is given here.

Data set [1] addresses Sigma non-opioid intracellular receptor 1 (Rattus norvegicus, UniProt Q9R0C9). As to the kind of experiment: Displacement of [3H]-pentazocine from sigma 1 receptor in male Sprague-Dawley rat liver membrane assessed as inhibition constant by liquid scintillation counter analysis. It is filed as cell membranes. On the technique in general: Displacement assays read how much labelled ligand stays bound in the presence of the test substance.

Data set [2] concerns the target T1, Sigma intracellular receptor 2 (Rattus norvegicus, UniProt Q5U3Y7).
T1 sequence (Q5U3Y7 whole entry): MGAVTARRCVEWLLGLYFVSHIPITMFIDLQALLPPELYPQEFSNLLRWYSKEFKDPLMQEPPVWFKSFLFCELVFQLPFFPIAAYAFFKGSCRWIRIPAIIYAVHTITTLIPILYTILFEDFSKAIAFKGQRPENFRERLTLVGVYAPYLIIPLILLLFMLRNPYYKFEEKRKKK
As to the kind of experiment: Displacement of [3H]-DTG from sigma 2 receptor in male Sprague-Dawley rat liver membrane assessed as inhibition constant in presence of pentazocine by liquid scintillation counter analysis. It is filed as cell membranes.

Data set [3] addresses Mu-type opioid receptor (Rattus norvegicus, UniProt P33535). As to the kind of experiment: Displacement of [3H]-DAMGO from MOR in male Sprague-Dawley rat brain membrane assessed as inhibition constant incubated for 45 mins by liquid scintillation counter analysis. It is filed as cell membranes.
For data set [4], the target named is Kappa-type opioid receptor (Cavia porcellus, UniProt P41144). The data set is described as follows: Displacement of [3H]-U69593 from KOR in male Dunkin-Hartley guinea pig brain membrane assessed as inhibition constant incubated for 30 mins by liquid scintillation counter analysis. It is filed as cell membranes.
The target of data set [5] is Delta-type opioid receptor (Rattus norvegicus, UniProt P33533). As to the kind of experiment: Displacement of [3H]-Deltorphin from DOR in male Sprague-Dawley rat brain membrane assessed as inhibition constant incubated for 45 mins by liquid scintillation counter analysis. Type of data set: cell membranes.
The nature of data set [6]: Stability of the compound in C57 mouse plasma assessed as retention time at 200 uM measured up to 60 mins by RP-HPLC analysis. Type of data set: ADME, cell-free. To be noted: 1 h. Put shortly:
(§1)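 A 10 mM DMSO stock was added to C57 mouse plasma prewarmed to 37 °C (final 200 μM) and held at 37 ± 0.5 °C. Samples taken at 0, 1, 5, 20 and 60 min were deproteinized 1:1 with acetonitrile containing 0.1% HCOOH (100 μM), centrifuged, filtered, and analysed by C18 RP-HPLC-DAD. Duplicates; t1/2 from a one-phase exponential decay fit with the plateau fixed at 0.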

Data set [7] concerns Mus musculus. As to the kind of experiment: Antinociceptive activity in formalin-induced male CD1 mouse model assessed as effect on nociceptive behavior by measuring behavioral pain (phase II) at 3 mg/kg, ip pre-administered with compound for 20 mins followed by formalin induction and measured for 1 hrs. It is filed as functional, organism-based. To be noted: time 80.0 min. Summed up:
(§2)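 Male CD1 mice, 8–12 weeks, randomized and acclimated 20 min. Drug in saline with 0.5% v/v DMSO given i.p. 20 min before formalin (5%, 10 μL) into the right hind-paw plantar surface. Licking, flicking or shaking of the injected paw recorded every 5 min for 1 h by a blinded observer.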

Data set [8] in a line: Stability of the compound in C57 mouse plasma assessed as half life at 200 uM measured up to 60 mins by RP-HPLC analysis. It is filed as ADME, cell-free. To be noted: 1 h. Put shortly: as §1
For data set [9], the system named is Mus musculus. The data set is described as follows: Antinociceptive activity in formalin-induced male CD1 mouse assessed as reduction in nociceptive behavior by measuring decrease in lifting/licking time at behavioral pain phase (II) at 5 to 7 mg/kg, ip pre-administered with compound for 20 mins followed by formalin induction and measured for 1 hrs. Type of data set: functional, organism-based. To be noted: dose 5-7 mg/kg, time 80.0 min. Put shortly: as §2

Data set [10] has as its system Mus musculus. As to the kind of experiment: Antinociceptive activity in formalin-induced male CD1 mouse assessed as reduction in nociceptive behavior by measuring decrease in flinches at behavioral pain phase (II) at 5 to 7 mg/kg, ip pre-administered with compound for 20 mins followed by formalin induction and measured for 1 hrs. To be noted: dose 5-7 mg/kg, time 80.0 min. Type of data set: functional, organism-based. Put shortly:
as §2

The subject of data set [11] is Mus musculus. The data set is described as follows: Antinociceptive activity in formalin-induced male CD1 mouse model assessed as effect on nociceptive behavior by measuring rapid pain response (phase I) at 3 to 7 mg/kg, ip pre-administered with compound for 20 mins followed by formalin induction and measured for 1 hrs. It is filed as functional, organism-based. To be noted: dose 3-7 mg/kg, time 80.0 min. Summed up:
as §2

Data set [12] in a line: Chemical stability of the compound in aqueous phosphate buffer at pH 7.4 assessed as half life at 200 uM by RP-HPLC analysis. Type of data set: physicochemical. To be noted: pH 7.4, 200 µM. Put shortly: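 A 10 mM DMSO stock was added to pH 7.4 phosphate buffer prewarmed to 37 °C (final 200 μM) and held at 37 ± 0.5 °C for up to 300 min. Aliquots were mixed 1:1 with acetonitrile (100 μM), filtered and run on C18 RP-HPLC with DAD at 285 nm against a 10–250 μM calibration curve. Duplicates; t1/2 from a one-phase exponential decay fit.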

Data set [13] is described as follows: Stability of the compound in C57 mouse plasma at 200 uM measured up to 5 mins by RP-HPLC analysis. It is filed as ADME, cell-free. Put shortly: as §1
The nature of data set [14]: Stability of the compound in C57 mouse plasma at 200 uM measured at >= 20 mins by RP-HPLC analysis. It is filed as ADME, cell-free. Summed up: as §1

Sequence of Kappa-type opioid receptor (P41144 whole entry): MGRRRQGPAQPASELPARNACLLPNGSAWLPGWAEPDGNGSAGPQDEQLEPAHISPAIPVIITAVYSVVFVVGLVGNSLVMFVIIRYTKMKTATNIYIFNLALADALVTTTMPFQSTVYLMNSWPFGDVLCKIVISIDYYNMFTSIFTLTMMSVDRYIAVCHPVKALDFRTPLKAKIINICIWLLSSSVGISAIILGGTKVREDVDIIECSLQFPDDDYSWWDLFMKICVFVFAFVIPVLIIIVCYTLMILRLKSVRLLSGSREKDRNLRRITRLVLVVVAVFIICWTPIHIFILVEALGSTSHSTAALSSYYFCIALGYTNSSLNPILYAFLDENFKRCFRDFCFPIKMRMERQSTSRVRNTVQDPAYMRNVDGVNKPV
Sequence of Delta-type opioid receptor (P33533 whole entry): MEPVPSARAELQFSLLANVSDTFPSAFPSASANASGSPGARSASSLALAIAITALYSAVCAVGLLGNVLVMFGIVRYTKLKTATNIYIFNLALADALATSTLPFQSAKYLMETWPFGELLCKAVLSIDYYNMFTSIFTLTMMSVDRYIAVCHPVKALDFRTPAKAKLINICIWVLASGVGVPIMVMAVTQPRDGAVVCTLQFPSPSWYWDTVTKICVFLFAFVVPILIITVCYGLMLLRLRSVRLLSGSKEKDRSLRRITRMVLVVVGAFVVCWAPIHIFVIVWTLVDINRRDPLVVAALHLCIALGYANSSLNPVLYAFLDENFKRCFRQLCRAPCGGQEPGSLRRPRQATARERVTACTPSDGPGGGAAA
Sequence of Mu-type opioid receptor (P33535 whole entry): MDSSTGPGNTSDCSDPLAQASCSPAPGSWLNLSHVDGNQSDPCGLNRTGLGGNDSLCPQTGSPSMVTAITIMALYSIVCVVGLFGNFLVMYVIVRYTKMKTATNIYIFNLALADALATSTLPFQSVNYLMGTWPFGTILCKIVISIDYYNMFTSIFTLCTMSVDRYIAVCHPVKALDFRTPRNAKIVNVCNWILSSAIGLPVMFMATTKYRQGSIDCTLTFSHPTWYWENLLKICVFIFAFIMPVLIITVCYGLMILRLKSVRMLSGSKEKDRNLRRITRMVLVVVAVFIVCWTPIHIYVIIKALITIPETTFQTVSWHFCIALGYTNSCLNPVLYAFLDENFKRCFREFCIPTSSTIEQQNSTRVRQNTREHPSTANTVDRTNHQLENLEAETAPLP
Sequence of Sigma non-opioid intracellular receptor 1 (Q9R0C9 whole entry): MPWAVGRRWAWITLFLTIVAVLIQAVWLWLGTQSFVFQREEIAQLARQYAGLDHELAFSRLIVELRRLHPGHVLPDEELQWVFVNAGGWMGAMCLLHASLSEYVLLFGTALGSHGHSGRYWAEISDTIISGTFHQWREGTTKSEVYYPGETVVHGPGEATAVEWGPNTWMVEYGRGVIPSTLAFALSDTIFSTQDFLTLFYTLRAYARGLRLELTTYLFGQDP

For orientation: Ki means a dissociation constant, usually derived from enzyme kinetics or from competition with a known ligand. Turning to `C[C@@H]1[C@@H]2Cc3ccc(O)cc3[C@@]1(C)CCN2CCC(C(=O)O)c1ccccc1` (mixture of isomers), the Ki in [1] was above 10 µM; in [2], above 10 µM; in data set [3], above 5 µM; in [4], above 5 µM; in [5], above 5 µM.
In the case of `COC(=O)CCCN1CC[C@]2(C)c3cc(O)ccc3C[C@H]1[C@H]2C`, the Ki is 0.159 µM in data set [1]; above 10 µM in [2]; above 5 µM in data set [3]; above 5 µM in [4]; above 5 µM in data set [5].
As to `COC(=O)CCN1CC[C@]2(C)c3cc(O)ccc3C[C@H]1[C@H]2C`, the Ki in [1] was above 10 µM; in data set [2] it was above 10 µM; in data set [3] it was above 5 µM; in [4], above 5 µM; in [5], above 5 µM.
Turning to `C[C@@H]1[C@@H]2Cc3ccc(O)cc3[C@@]1(C)CCN2CCCC(=O)O`, the Ki in data set [1] was above 10 µM; in data set [2] it was above 10 µM; in [3] it was above 5 µM; in data set [4], above 5 µM; in data set [5], above 5 µM.
For the compound `C[C@@H]1[C@@H]2Cc3ccc(O)cc3[C@@]1(C)CCN2CCC(=O)O`, the Ki in [1] is above 10 µM; in data set [2], above 10 µM; in data set [3], above 5 µM; in [4], above 5 µM; in data set [5], above 5 µM.
Regarding `C[C@@H]1[C@@H]2Cc3ccc(O)cc3[C@@]1(C)CCN2CC(C(=O)O)c1ccccc1` (mixture of isomers), the Ki in [1] is 0.664 µM; in data set [2] it was above 10 µM; in [3], above 5 µM; in [4], above 5 µM; in data set [5] it was above 5 µM.
With `CCOC(=O)C(CN1CC[C@]2(C)c3cc(O)ccc3C[C@H]1[C@H]2C)c1ccccc1` (mixture of isomers), the Ki in data set [1] is above 10 µM; in data set [2], above 10 µM; in [3], above 5 µM; in [4], above 5 µM; in [5], above 5 µM.
As to `CCOC(=O)C(CCCN1CC[C@]2(C)c3cc(O)ccc3C[C@H]1[C@H]2C)c1ccccc1` (mixture of isomers), the Ki in [1] was 0.594 µM; in data set [2] it was above 10 µM; in [3] it was above 5 µM; in data set [4], above 5 µM; in data set [5], above 5 µM.
Turning to `C[C@@H]1[C@@H]2Cc3ccc(O)cc3[C@@]1(C)CCN2CCCC(C(=O)O)c1ccccc1` (mixture of isomers), the Ki in [1] is above 10 µM; in [2], above 10 µM; in data set [3] it was above 5 µM; in data set [4] it was above 5 µM; in [5], above 5 µM.
`CCOC(=O)C(CCN1CC[C@]2(C)c3cc(O)ccc3C[C@H]1[C@H]2C)c1ccccc1` (mixture of isomers): the inhibition constant (Ki) in data set [1] was 0.0275 µM; in [2] it was above 1 µM; in data set [3] it was above 5 µM; in data set [4] it was above 5 µM; in [5] it was above 5 µM. In addition, the Retention_time in data set [6] stood at 10.52 min. Also, the Activity entry in [7] and in [11] was “Not active; Compound Did Not Significantly Modify Licking And Flicking/Shanking Time Of Injected Paw” throughout. Also, the t1/2 in [8] was 0.5178 h; in [12], 5 h. Besides, the result in data set [9] and in data set [10] was Active. The Stability result in data set [13] was “Stable”; in data set [14] it was “Unstable”.

The values above are taken from ChEMBL document CHEMBL6182827 (RSC Med Chem, 2025).
